Results from ChEMBL document CHEMBL1687889, “Antitumor agents. 284. New desmosdumotin B analogues with bicyclic B-ring as cytotoxic and antitubulin agents” (J Med Chem, 2011).
Active and inactive are the calls of the source. The rule behind the calls is not given here.

Experiments:
[1] = tested on: HCT-8; test: Antiproliferative activity against human HCT8 cells after 3 days by sulforhodamine B assay; type: functional; conditions: HCT-8, 72 h
Summary of the method: (§1)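 Cells grown in RPMI-1640 with 25 mM HEPES, 0.25% sodium bicarbonate, 10% FBS and 100 μg/mL kanamycin. Exposed to compound for 3 days, with at most 0.5% v/v DMSO. Attached cells fixed in cold 50% TCA, stained with 0.4% sulforhodamine B, and the bound dye solubilized. A562 read. GI50 is the concentration giving a 50% absorbance drop versus untreated cells.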

[2] = tested on: A549; test: Antiproliferative activity against human A549 cells after 3 days by sulforhodamine B assay; type: functional; conditions: A549, 72 h; summary of the method: as §1
[3] = Antiproliferative activity against human KBVIN cells after 3 days by sulforhodamine B assay; type: functional; conditions: 72 h; summary of the method: as §1
[4] = tested on: PC-3; test: Antiproliferative activity against human PC3 cells after 3 days by sulforhodamine B assay; type: functional; conditions: PC-3, 72 h
[5] = tested on: KB; test: Antiproliferative activity against human KB cells after 3 days by sulforhodamine B assay; type: functional; conditions: 72 h; summary of the method: as §1
[6] = tested on: MCF7; test: Antiproliferative activity against human MCF7 cells after 3 days by sulforhodamine B assay; type: functional; conditions: MCF7, 72 h
[7] = tested on: HepG2; test: Antiproliferative activity against human HepG2 cells after 3 days by sulforhodamine B assay; type: functional; conditions: HepG2, 72 h
Summary of the method: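 Sulforhodamine B assay over 3 days in culture, with at most 0.5% v/v DMSO. Attached cells fixed in cold 50% TCA, stained with 0.4% SRB, and the dye solubilized. Absorbance read at 562 nm. GI50 is the concentration causing a 50% fall in absorbance relative to untreated cells.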

[8] = Inhibition of tubulin assembly after 20 mins by turbidimetric assay; conditions: read-out: IC50
Summary of the method: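 Turbidimetry at 350 nm. 10 μM (1.0 mg/mL) tubulin preincubated with compound for 15 min at 30 °C without GTP, then chilled, and 0.4 mM GTP added. Turbidity followed for 20 min at 30 °C after a temperature jump from 0 °C. IC50 is the concentration halving the turbidity increase relative to control.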

[9] = Displacement of [3H]colchicine from tubulin at 5 uM for 10 mins
Summary of the method: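 1.0 μM tubulin incubated with 5.0 μM [3H]colchicine and 5.0 μM inhibitor for 10 min at 37 °C, when control samples reach about 40–60% of maximal colchicine binding. Result given as percent inhibition of colchicine binding.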

[10] = tested on: HCT-8; test: Antiproliferative activity against human HCT8 cells at 20 ug/ml after 3 days by sulforhodamine B assay; type: functional, cell-based

Row | SMILES | GI50 [1] [µM] | GI50 [2] [µM] | GI50 [3] [µM] | GI50 [4] [µM] | GI50 [5] [µM] | GI50 [6] [µM] | GI50 [7] [µM] | IC50 [8] [µM] | inhibition [9] [%] | Activity [10]
1 | CC1=C(O)c2c(oc(-c3cccc4ccccc34)cc2=O)C(C)(C)C1=O [2-(NAPHTHALEN-1-YL)DESMOSDUMOTIN B] | 1.16 | 1.73 | 0.58 | 1.45 | 0.29 | 1.73 | – | – | – | –
2 | CCC1=C(O)c2c(oc(-c3cnc4ccccc4c3)cc2=O)C(CC)(CC)C1=O | 12.8 | 12.8 | 14.9 | 12.8 | 15.4 | 19.3 | 14.9 | – | – | –
3 | CC1=C(O)c2c(oc(-c3ccc(C)c4ccccc34)cc2=O)C(C)(C)C1=O | 2.56 | 1.25 | 0.72 | 13.3 | 0.61 | – | 1.33 | 2.5 | 37 | –
4 | CCC1=C(O)c2c(oc(-c3cccc4ccccc34)cc2=S)C(CC)(CC)C1=S | 13.3 | 5.95 | 5.95 | 24.1 | 7.38 | 14.1 | 24.1 | – | – | –
5 | CC[C@]1(O)C[C@H]2CN(CCc3c([nH]c4ccccc34)[C@@](C(=O)OC)(c3cc4c(cc3OC)N(C=O)[C@H]3[C@@](O)(C(=O)OC)[C@H](OC(C)=O)[C@]5(CC)C=CCN6CC[C@]43[C@@H]65)C2)C1 [VINCRISTINE] | 0.036 | 0.007 | 9.09 | – | 0.004 | – | – | – | – | –
6 | CCC1=C(O)c2c(oc(-c3ccc(OC)c4ccccc34)cc2=O)C(CC)(CC)C1=O | 3.35 | 1.48 | 1.56 | 2.39 | 1.67 | 3.59 | 1.48 | 2.7 | 31 | –
7 | CCC1=C(O)c2c(oc(-c3coc4ccccc34)cc2=O)C(CC)(CC)C1=O | 15.6 | 9.79 | 2.09 | 28 | 4.5 | – | 17.7 | – | – | –
8 | CCC1=C(OC)C(CC)(CC)c2oc(-c3cccc4ccccc34)c(Br)c(=O)c2C1=O | 7.68 | 4.77 | 9.96 | 10.8 | 9.13 | 11 | 14.5 | – | – | –
9 | CCC1=C(O)c2c(oc(-c3ccc4c(c3)OCCO4)cc2=O)C(CC)(CC)C1=O | 2.27 | 1.52 | 1.14 | 1.52 | 1.26 | 1.89 | 1.52 | 6.5 | 33 | –
10 | CCC1=C(O)c2c(oc(-c3ccc(C)c4ccccc34)cc2=O)C(CC)(CC)C1=O | 0.62 | 0.5 | 0.27 | 2.49 | 0.47 | 0.75 | 1.24 | 2.7 | 50 | –
11 | CC1=C(O)c2c(oc(-c3ccc4c(c3)OCCO4)cc2=O)C(C)(C)C1=O | 1.3 | – | 0.65 | 1.5 | 0.76 | – | 23.7 | 3.7 | 36 | –
12 | CCC1=C(O)c2c(oc(-c3ccc4cc(OC)ccc4c3)cc2=O)C(CC)(CC)C1=O | 12 | 16.8 | 9.57 | 4.78 | 10.8 | 8.37 | 13.4 | – | – | –
13 | CC1=C(O)c2c(oc(-c3csc4ccccc34)cc2=O)C(C)(C)C1=O | 1.08 | 0.23 | 0.09 | 0.91 | 0.11 | – | 0.57 | 2.4 | 69 | –
14 | CCC1=C(O)c2c(oc(-c3c(C)ccc4ccccc34)cc2=O)C(CC)(CC)C1=O | 17.4 | 17.4 | 19.9 | 12.4 | 19.9 | 13.7 | 16.7 | – | – | –
15 | CCC1=C(O)C2=C(OC(c3cccc4ccccc34)CC2=O)C(CC)(CC)C1=O (stereo unspecified) | 9.28 | 7.99 | 3.87 | 12.6 | 5.93 | – | 9.02 | – | – | –
16 | CCC1=C(O)c2c(oc(-c3cccc4ccccc34)cc2=O)C(CC)(CC)C1=S | 8.17 | 1.86 | 2.7 | 16.6 | 1.41 | 3.22 | 8.42 | – | – | –
17 | CCC1=C(O)c2c(oc(-c3cc4ccccc4s3)cc2=O)C(CC)(CC)C1=O | 19 | 14 | 9.9 | 3.81 | 11.2 | 15.2 | 15.7 | – | – | –
18 | CCC1=C(O)c2c(oc(-c3cc4ccccc4c4ccccc34)cc2=O)C(CC)(CC)C1=O [6,8,8-TRIETHYL-2-(PHENANTHREN-9-YL) DESMOSDUMOTIN B] | 12.8 | 18.3 | 9.82 | 13.7 | 11.4 | 9.13 | – | – | – | –
19 | CCC1=C(OC)C(CC)(CC)c2oc(-c3cccc4ccccc34)cc(=O)c2C1=O | 11.7 | 16.7 | 9.7 | 14.7 | 11.2 | 20.9 | 20.7 | – | – | –
20 | CCC1=C(O)c2c(oc(-c3cccc4ccccc34)cc2=O)C(CC)(CC)C1=O [2-(NAPHTHALEN-1-YL)-6,8,8-TRIETHYL DESMOSDUMOTIN B] | 1.03 | 1.55 | 0.77 | 1.03 | 1.55 | 1.55 | 2.06 | 2.3 | 43 | –
21 | CCC1=C(O)c2c(oc(-c3ccc(-c4ccccc4)cc3)cc2=O)C(CC)(CC)C1=O | – | 18.1 | 12.1 | 8.45 | 18.1 | 15.7 | 19.3 | – | – | inactive
22 | CCC1=C(O)c2c(oc(-c3ccc4c5c(cccc35)CC4)cc2=O)C(CC)(CC)C1=O | 2.42 | 6.04 | 1.93 | 6.04 | 2.17 | 3.62 | 4.59 | – | – | –
23 | CCC1=C(O)c2c(oc(-c3ccc4c(c3)OCO4)cc2=O)C(CC)(CC)C1=O | 13.1 | 26.2 | 17 | 5.24 | 18.3 | 11.3 | 11.8 | – | – | –
24 | CCC1=C(O)c2c(oc(-c3cn(C)c4ccccc34)cc2=O)C(CC)(CC)C1=O | 15.9 | 5.63 | 2.81 | 20.5 | 18.7 | 17.4 | 21.7 | – | – | –
